Test [1] can be described thus: Displacement of [3H]-(+)-MK-801 from phencyclidine binding site of NMDA receptor in pig membranes after 150 mins by scintillation counting analysis. It counts as cell membranes, Sus scrofa. An outline of the steps: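 Thawed membrane preparation (about 100 µg protein) incubated with test compound at various concentrations and 2 nM [3H]-(+)-MK-801 (22.0 Ci/mmol) in TRIS/EDTA (5 mM/1 mM, pH 7.5), 150 min, rt. Stopped by rapid filtration over presoaked filtermats, five water washes, melted solid scintillator, then counting. Nonspecific binding was taken with unlabeled (+)-MK-801. Radioligand Kd 2.26 nM.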
In general terms: In a radioligand displacement assay an active substance lowers the binding of a labelled ligand.

The target in test [2] is Glutamate NMDA receptor; GRIN1/GRIN2A (Homo sapiens, UniProt Q05586+Q12879). The test can be described thus: Displacement of [3H]-(+)-MK-801 from phencyclidine binding site of NMDA receptor in human frontal cortex after 22 hrs by scintillation counting analysis. It is filed as tissue-based.
Sequence of Glutamate NMDA receptor; GRIN1/GRIN2A (Q12879 whole entry, other chains not shown): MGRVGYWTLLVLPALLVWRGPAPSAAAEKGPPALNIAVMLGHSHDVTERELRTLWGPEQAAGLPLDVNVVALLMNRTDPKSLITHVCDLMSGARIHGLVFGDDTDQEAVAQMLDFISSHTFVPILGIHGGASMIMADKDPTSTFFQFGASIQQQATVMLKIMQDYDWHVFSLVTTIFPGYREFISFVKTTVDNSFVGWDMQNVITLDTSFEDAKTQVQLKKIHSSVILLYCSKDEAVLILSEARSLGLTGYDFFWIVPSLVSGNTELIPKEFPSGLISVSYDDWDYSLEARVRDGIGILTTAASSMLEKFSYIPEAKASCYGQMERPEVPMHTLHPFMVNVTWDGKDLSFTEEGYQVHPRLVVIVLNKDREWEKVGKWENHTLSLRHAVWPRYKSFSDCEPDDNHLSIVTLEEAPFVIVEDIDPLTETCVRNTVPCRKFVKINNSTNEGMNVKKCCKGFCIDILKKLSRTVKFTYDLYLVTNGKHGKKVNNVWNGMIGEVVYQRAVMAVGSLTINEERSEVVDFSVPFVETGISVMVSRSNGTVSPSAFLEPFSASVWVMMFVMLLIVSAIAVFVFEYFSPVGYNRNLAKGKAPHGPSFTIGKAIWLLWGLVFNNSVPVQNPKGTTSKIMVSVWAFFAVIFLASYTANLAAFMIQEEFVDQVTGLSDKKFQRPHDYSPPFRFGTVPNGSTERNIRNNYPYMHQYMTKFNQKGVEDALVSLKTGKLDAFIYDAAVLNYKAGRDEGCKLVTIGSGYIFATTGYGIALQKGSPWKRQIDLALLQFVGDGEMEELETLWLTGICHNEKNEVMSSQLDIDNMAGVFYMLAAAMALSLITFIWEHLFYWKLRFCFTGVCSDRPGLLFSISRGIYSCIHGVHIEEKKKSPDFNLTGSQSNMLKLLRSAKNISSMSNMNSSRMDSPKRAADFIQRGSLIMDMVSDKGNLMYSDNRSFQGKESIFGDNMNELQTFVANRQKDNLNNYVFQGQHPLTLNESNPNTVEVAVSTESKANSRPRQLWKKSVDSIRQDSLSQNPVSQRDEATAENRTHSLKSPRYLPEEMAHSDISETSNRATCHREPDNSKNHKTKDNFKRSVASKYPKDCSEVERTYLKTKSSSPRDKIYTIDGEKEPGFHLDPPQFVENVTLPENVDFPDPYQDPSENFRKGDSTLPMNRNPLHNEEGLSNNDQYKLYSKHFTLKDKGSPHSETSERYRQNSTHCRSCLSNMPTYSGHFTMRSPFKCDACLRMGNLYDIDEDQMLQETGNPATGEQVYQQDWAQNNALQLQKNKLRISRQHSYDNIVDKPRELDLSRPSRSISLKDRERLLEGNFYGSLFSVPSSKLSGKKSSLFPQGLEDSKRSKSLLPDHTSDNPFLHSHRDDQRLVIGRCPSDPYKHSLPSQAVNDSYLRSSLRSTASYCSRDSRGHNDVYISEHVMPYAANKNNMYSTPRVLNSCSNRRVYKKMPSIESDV
Test [3] has as its system Influenza A virus. Description: Antiviral activity against Influenza virus A/FPV/Bratislava/79(H7N7) infected in human A549 cells assessed as viral replication at 5 uM after 24 hrs by plaque assay relative to control. It is filed as functional.
In test [4] the target is Sigma non-opioid intracellular receptor 1 (Cavia porcellus) (UniProt Q60492). Description: Displacement of [3H]-(+)-pentazocine from sigma-1 receptor in guinea pig brain cortex membranes up to 10 uM after 120 mins by scintillation counting analysis. It counts as cell membranes. Particulars: Cerebral cortex.
Sequence of Sigma non-opioid intracellular receptor 1 (Cavia porcellus) (Q60492 whole entry): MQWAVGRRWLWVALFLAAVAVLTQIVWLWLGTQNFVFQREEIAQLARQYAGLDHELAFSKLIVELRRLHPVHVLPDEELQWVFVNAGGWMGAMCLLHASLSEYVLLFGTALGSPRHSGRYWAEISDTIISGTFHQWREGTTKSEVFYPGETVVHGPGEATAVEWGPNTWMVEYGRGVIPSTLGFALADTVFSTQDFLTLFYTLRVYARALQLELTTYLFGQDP
The species entered for test [5] is Rattus norvegicus. Description: Displacement of [3H]-DTG from sigma-2 receptor in rat liver membranes up to 10 uM after 120 mins by scintillation counting analysis. It is filed as cell membranes. Particulars: Membrane.

Results on six molecules are retold here after ChEMBL document CHEMBL3596097, “Stereoselective synthesis and pharmacological evaluation of [4.3.3]propellan-8-amines as analogs of adamantanamines” (Bioorg Med Chem, 2015).

In general, Ki refers to the equilibrium dissociation constant of an inhibitor or competing ligand from its target. Read a high Ki as lower affinity.

Structures are written as SMILES. Active and inactive are the calls of the source. The calls are words filed in the database; no cut-off is given here.

On to `C[C@]12N[C@H](Cc3ccccc31)c1ccccc12` [DIZOCILPINE], for which the Ki in test [1] was 0.003 µM.
With `NC12CC3CC(CC(C3)C1)C2` [AMANTADINE], the values for the Ki in test [1] and in test [2] were 11 µM and 10 µM, respectively. In test [3], the Activity is on record as 3.9%.
Molecule `N[C@H]1C[C@@]23CCCC[C@@]2(CCC3)C1` showed a Ki in test [1] of 11 µM. In addition, the inhibition result in test [4] and in test [5] was “inactive” throughout. For the same molecule, the Activity in test [3] is reported as 116%.
`CC12CC3CC(C)(C1)CC(N)(C3)C2` [MEMANTINE] yielded a Ki in test [1] of 9.74 µM. This lies in the single-digit micromolar range.
`N[C@@H]1C[C@@]23CCCC[C@@]2(CCC3)C1` returned a Ki in test [1] of 16 µM. In addition, the inhibition entry in test [4] and in test [5] was “inactive” in each case. Besides, the Activity in test [3] is listed as 97%.
Turning to `NC1CC23CCCCC2(CCC3)C1` (mixture of isomers), affinity in test [1] was put at a Ki of 10.5 µM. Besides, the Activity in test [3] is on record as 65%.
